Published values from different studies.
Each line is one published result; the experiments were not run side by side.
Target: Serine/threonine-protein kinase 32C (STK32C, Homo sapiens, UniProt Q86UX6)

| Compound | assay | conditions | remaining binding [%] |
| --- | --- | --- | --- |
| C[C@H]1CCN(c2nccc(-c3cnn4ncccc34)n2)C1 | binding | 1 µM | 100 |
| C[C@@H](c1ccc(-n2cnc3c(N)ncnc32)cc1)N1CCc2nn(C)c(Cc3ccccc3)c2C1=O | binding, competition with immobilised ligand | 0.1 µM | 89 |
| Cc1c[nH]c2nccc(Oc3c(F)cc(Nc4cc(Cl)nc(N)n4)cc3F)c12 | cell-free assay, competition with immobilised ligand | 0.1 µM | 93 |
| CN(C)c1nccc(-c2cnc3ncccn23)n1 | binding | 1 µM | 100 |
| CO[C@H]1CC[C@H](CNc2ccc(S(=O)(=O)NC(=O)c3ccc(N4CCN(CC5=C(c6ccc(Cl)cc6)CC(C)(C)CC5)CC4)cc3Oc3cnc4[nH]ccc4c3)cc2[N+](=O)[O-])CC1 | cell-free assay, competition with immobilised ligand | 1 µM | 54 |
| COc1cnc(Nc2cccc(S(N)(=O)=O)c2)nc1N1CCN(c2ccccc2)C(=O)C1 | binding, competition with immobilised ligand | 1 µM | 100 |
| O=C(c1ccc(Nc2nccc(-c3cc4ccccc4s3)n2)cc1)N1CCC(N2CCCC2)CC1 | binding, competition with immobilised ligand | 1 µM | 100 |
| Nc1ncc2c(n1)-c1c([nH]c3ccc(C#CC4CC4)cc13)CCCC2 | binding, competition with immobilised ligand | 1 µM | 100 |
| c1cnn2ncc(-c3ccnc(N4CCC45COC5)n3)c2c1 | binding | 1 µM | 68 |
| O=C(NCC1CCOCC1)c1n[nH]cc1NC(=O)c1c(F)cccc1F | binding, competition with immobilised ligand | 1 µM | 100 |
| c1cncc(-c2cccc(Nc3nccc(NC4CCCCC4)n3)c2)c1 | binding, competition with immobilised ligand | 10 µM | 55 |
| COc1ccnn2ncc(-c3ccnc(N(C)C)n3)c12 | binding | 1 µM | 80 |
| CNC(=O)Nc1ccc2c(c1)[C@@]1(CC2)OC(=O)N(CC(=O)N(Cc2ccc(F)cc2)[C@@H](C)C(F)(F)F)C1=O | cell-free assay, competition with immobilised ligand | 1 µM | 100 |
| N[C@H]1CCN(c2nccc(-c3cnn4ncccc34)n2)C1 | binding | 1 µM | 97 |
| C[C@@H]1CN(c2cc(-c3nn(C)c4ccc(OC5(C)CC5)cc34)ncn2)C[C@H](C)O1 | cell-free assay, competition with immobilised ligand | 1 µM | 100 |
| CC(C)(C)c1ccc(-c2nc(CBr)nn2-c2cccc(O)c2)cc1 | cell-free assay, competition with immobilised ligand | 10 µM | 54 |
| CCOC(=O)c1cc2cc(-c3cc(C(=O)NCc4ccc(C(=O)O)cc4)nn3C)ccc2[nH]1 | cell-free assay, competition with immobilised ligand | 0.1 µM | 100 |
| F[C@@H]1CCN(c2nccc(-c3cnn4ncccc34)n2)C1 | binding | 1 µM | 89 |
| Cc1cnc(Nc2ccc(C(=O)N3CCC(N4CCCC4)CC3)cc2)nc1-c1cc2ccccc2s1 | binding, competition with immobilised ligand | 1 µM | 100 |
| Cc1nc(Cc2cccc(C(F)(F)F)c2)sc1-c1ccc(C(N)=O)nc1 | cell-free assay, competition with immobilised ligand | 1 µM | 87 |
| C[C@@H]1CN(c2ccc3ncc(-c4ccc5[nH]nc(C6CC6)c5c4)n3n2)C[C@H](C)O1 | binding, competition with immobilised ligand | 0.5 µM | 100 |
| Cc1c(NC(=O)c2cc(C(N)=O)nc3cc(F)ccc23)c(C(F)(F)F)nn1Cc1ccc(C#N)cc1 | binding, competition with immobilised ligand | 1 µM | 69 |
| CN(CCCC(F)(F)F)c1nccc(-c2cnn3ncccc23)n1 | binding | 1 µM | 65 |
| CC(=O)N1CCC(c2ccc(C(=O)NC(=N)N)cc2C(F)(F)F)CC1 | cell-free assay, competition with immobilised ligand | 1 µM | 100 |
| O=C(NCCCN1CCOCC1)c1ccc(Nc2nccc(-c3cc4ccccc4s3)n2)cc1 | binding, competition with immobilised ligand | 1 µM | 92 |
